Assay outcomes as filed in PubChem.
procasp3 activ = activators of human procaspase-3 D3A mutant, primary screen, biochemical, absorbance, PC-3 D3A mutant, single concentration; Caspase-3 (Homo sapiens), P42574; recombinant procaspase-3 D3A, Ac-DEVD-pNA absorbance 405 nm; activation, % at 8.5 µM; hit rate 0.11% among 330,000;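 active means activation above the mean of all tested compounds plus 3 SD, cut at about 21% in these data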
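Compound: 8.5 µM single point, 0.8% DMSO / Material: Autoprocessing-dead procaspase-3 D3A mutant enzyme / Timing: 1 h preincubation plus 2 h reaction at 25 °C / Medium: Zinc-free HEPES/NaCl buffer with 0.01% Triton X-100 at pH 7.4 / Technique: 405 nm absorbance of p-nitroaniline, reads at 0 and 120 min / Repeats: one well per compound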
VLA-4 inh = inhibition in human VLA-4 binding assay, primary screen, VLA-4 allosteric modulator project, MLPCN library, flow cytometry, VLA-4 expressing cells; hit rate 0.2% among 330,000; Integrin alpha-4 (Homo sapiens), P13612; ligand binding flow cytometry; inhibition, % (about 7 µM as worked out from the volumes in the protocol); in the data active means inhibition above about 50%
Lipid droplet = inhibitors of hepatocyte lipid droplet formation, primary screen, imaging, high-throughput imaging, BODIPY stain; hit rate 0.4% among 240,000; inhibition, % at 6.5 µM; AML12 mouse hepatocytes, oleate lipid droplets; AID 1656, 2009;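 active means lipid droplet intensity inhibited by at least 50%, with more than 500 cells counted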
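Material: mouse AML12 hepatocyte cell line, fixed after treatment; Timing: compound with oleate, overnight; Technique: high-content imaging of BODIPY-stained droplets and DAPI nuclei; Probe or stimulus: oleate, 100 µM final; Dosing: compound at 6.5 µM only.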
proCasp7 act = procaspase-7 activators, primary screen, counter-screen for procaspase-3 activator project, biochemical, absorbance, HTS, human; Caspase-7 (Homo sapiens), P55210; hit rate 0.093% among 330,000; activation, % at 8.5 µM; recombinant procaspase-7, Ac-DEVD-pNA absorbance 405 nm; D23A/D198A/D206A triple mutant, cannot self-cleave; scale: DMSO 0, 5 µM enzyme 100; AID 463210, 2010;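 active means percent activation above the screen-wide mean plus 3 SD, cut at about 25% in these data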
Target sequence (P55210 whole entry D23A/D198A/D206A): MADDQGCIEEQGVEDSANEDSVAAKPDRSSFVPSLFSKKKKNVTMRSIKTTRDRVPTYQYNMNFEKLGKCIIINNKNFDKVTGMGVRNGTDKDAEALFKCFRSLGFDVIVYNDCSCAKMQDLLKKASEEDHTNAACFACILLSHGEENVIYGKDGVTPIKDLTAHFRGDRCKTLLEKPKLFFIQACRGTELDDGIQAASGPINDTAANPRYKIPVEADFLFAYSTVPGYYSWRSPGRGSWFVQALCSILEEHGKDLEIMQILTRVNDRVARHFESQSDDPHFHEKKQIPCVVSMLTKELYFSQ
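Assay system – Uncleavable procaspase-7 mutant enzyme · Quantity – 2 µM procaspase-7 mutant as dispensed · Times – 1 h preincubation, 2 h reaction · Dosing – single nominal 8.5 µM compound dose, 0.8% DMSO final · Buffer or medium – Zinc-free 50 mM HEPES buffer, pH 7.4, with NaCl and Triton X-100 · Detection – Epi-absorbance of released pNA at 405 nm, two timepoints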
GASC-1 inh = inhibitors of GASC-1 histone demethylase, primary screen, biochemical, fluorescence, DELFIA europium. hit rate 0.069% among 330,000. inhibition, % at 2.35 µM. AID 2099, 2009. GST-JMJD2C(1-420) H3K9me3 demethylation;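 active means more than half of a compound's replicate wells show inhibition beyond 50%, single wells judged on their own value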;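 further: signal counts dimethyl H3K9 product captured on neutravidin plate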
GRK2 inh = compounds blocking aptamer binding on GRK2 – biochemical, human GRK2, bead flow cytometry, HTS, primary screen | inhibition of aptamer binding, % at 10 µM | Beta-adrenergic receptor kinase 1 (Homo sapiens), P25098 | FAM-aptamer displacement from GRK2 | hit rate 0.59% among 330,000;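 active means inhibition of aptamer binding above 40%, roughly 3 SD of noise, on plates passing a quality check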;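 further: median bead fluorescence of bound FAM aptamer so fluorescent compounds give negative values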
VLA-4 mod pick = retest of VLA-4 allosteric modulators, confirmation, cell-based, cherry-picked plates, U937, HUTS-21 LIBS antibody | shares compounds with VLA-4 inh | U937 cells, HUTS-21 LIBS mAb binding, flow cytometry; LDV ligand present at threefold Kd | inhibition, % at 6.7 µM | hit rate 2% among 1,300 | AID 2813, 2010; in the data active means inhibition above about 40%
Of the large screens only hits and unclear results are named; the others gave an inactive call (follow-up assays come after a bar, where shown). Most compounds without a hit are left out; they make up all but 1.3% or so of the library.

c1ccc(COc2ccc(OCCN3CCCC3)cc2)cc1	none
CC(=O)c1cc2c(cc1NC(=O)C1CC=CCC1C(=O)O)OCO2 (stereo unspecified)	none
O=C(CCSc1ccc(Br)cc1)c1ccc(O)cc1	none | VLA-4 mod pick inactive
CCOC(=O)c1sc(-c2ccccn2)nc1C	none
COc1ccc(N)cc1S(=O)(=O)Nc1ccccc1Cl	none | VLA-4 mod pick inactive
O=C1Cc2cc(S(=O)(=O)Nc3ccc(N4CCOCC4)cc3)ccc2N1	none (no result: Lipid droplet) | VLA-4 mod pick inactive
COC(=O)c1c(NC(=O)CS(=O)(=O)c2ccccc2)sc(C)c1C	none (no result: Lipid droplet)
Cc1cccc(NC(=O)C2CCN(C(=O)c3ccc(Cl)cc3)CC2)n1	none (no result: Lipid droplet) | VLA-4 mod pick inactive
CC(C)Oc1cccc(C(=O)C2CCCN(C(=O)CCc3cnn(C)c3)C2)c1 (stereo unspecified)	none
N#Cc1cc(-c2ccccc2)nnc1Sc1ccc(F)cc1	none
COc1ccc(S(=O)(=O)N2CCN(Cc3cccc(Cl)c3)CC2)cc1	none
COc1ccc(NC(=O)Cn2c(=O)oc3cc(Cl)ccc32)c(OC)c1	none | VLA-4 mod pick inactive
COc1ccccc1CC(=O)N1CCN(S(=O)(=O)c2ccccc2F)CC1	VLA-4 inh 52 (no result: Lipid droplet) | VLA-4 mod pick inactive
N=C1C(=O)OCC1c1ccccc1NC(=O)Nc1ccccc1 (stereo unspecified)	none
c1cc(CCCc2ccncc2)ccn1	none (no result: Lipid droplet)
O=C(c1cc2nc(-c3ccc(Cl)cc3)cc(C(F)(F)F)n2n1)N1CCOCC1	none | VLA-4 mod pick inactive
Cn1c(-c2ccccc2)c(/C=N/NC(=O)c2ccc(O)cc2)c2ccccc21	none
Cc1cc(C)n(/C(=C\N(C)C)C(=O)c2ccc(Cl)cc2)n1	none
CCOc1cc(C(=O)N/N=C/C(Br)=C/c2ccccc2)cc(OCC)c1OCC	VLA-4 inh 51, Lipid droplet inconclusive | VLA-4 mod pick inactive
NC(=O)CC(NC(=O)c1cccc(Br)c1)c1ccc(N2CCC(N3CCCCC3)CC2)c([N+](=O)[O-])c1 (stereo unspecified)	VLA-4 inh 56 | VLA-4 mod pick inactive
CC(=O)Nc1ccc(NC(=O)C(C)Sc2nnc(C3CC3)n2-c2ccccc2)cc1 (stereo unspecified)	none (no result: Lipid droplet, GASC-1 inh)
COCCn1c(SCC(=O)Nc2cccnc2Cl)nc2ccccc2c1=O	none (no result: Lipid droplet)
COc1ccc(S(=O)(=O)Nc2nc3ccccc3nc2Nc2cccc(C(=O)O)c2)cc1	none
CCOC(=O)C1=C(C)C2C3C(=O)N(c4ccccc4C)C(=O)C3C1(C)C1C(=O)N(c3ccccc3C)C(=O)C21 (stereo unspecified)	none
COCCNC(=O)c1cc2sccc2n1C	none
CN1CCN(C(=O)/C=C/c2ccc(Cl)cc2)CC1	none
COCCNC(=O)c1c[nH]c2ccc(OC)cc2c1=O	none (no result: Lipid droplet)
C=CCNc1ncnc2c1cnn2-c1cccc(C)c1	VLA-4 inh 66 | VLA-4 mod pick inactive
Cc1cc(C(=O)NNCc2ccccc2)no1	VLA-4 inh 55.6 (no result: Lipid droplet, GASC-1 inh) | VLA-4 mod pick inactive
CCN(C[C@H]1N[C@@](C)(C(=O)OC)[C@H]2C(=O)N(Cc3ccccc3)C(=O)[C@@H]12)C(=O)Nc1ccc(Cl)cc1	none (no result: Lipid droplet)
COc1cc2c(cc1OC)C(c1cc(OC)c(OC)cc1[N+](=O)[O-])N(C(C)=O)CC2 (stereo unspecified)	none | VLA-4 mod pick inactive
COc1ccc(-c2nc(CN3CCN(c4ccccc4OC)CC3)c(C)o2)cc1	none
